# Assay results published in ChEMBL document CHEMBL4152343, “Design, Synthesis, and Pharmacological Evaluation of Second-Generation Tetrahydroisoquinoline-Based CXCR4 Antagonists with Favorable ADME Properties” (J Med Chem, 2018).
# How the values were obtained:
# [1] = target: T1, C-X-C chemokine receptor type 4 (Homo sapiens, UniProt P61073); assay: Antagonist activity at CXCR4 in human CCRF-CEM cells assessed as inhibition of SDF-1alpha-induced calcium release preincubated for 25 mins followed by SDF-1alpha stimulation and measured for 90 secs by calcium flux assay; assay type: functional, cell-based
# [2] = target: Muscarinic acetylcholine receptor; assay: Antagonist activity at mAChR in human CCRF-CEM cells assessed as inhibition of acetylcholine-induced calcium release preincubated for 25 mins followed by acetylcholine stimulation and measured for 90 secs by calcium flux assay; assay type: functional, cell-based
# How it was run: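 Endogenous muscarinic receptors in CCRF-CEM cells (HBSS/HEPES/BSA buffer, 40,000 cells/well, dye-loaded 30 min at 37°C). Calcium flux recorded 90 s by FDSS. IC50 by 4-parameter logistic fit against an internal control compound; duplicate wells, single experiment.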
# [3] = target: Cytochrome P450 2D6 (Homo sapiens, UniProt P10635); assay: Inhibition of recombinant human CYP2D6 expressed in insect cells microsomes using AMMC as substrate preincubated for 30 mins followed by NADP addition and measured after 45 mins by fluorescence analysis; assay type: ADME
# [4] = Metabolic stability in human liver microsomes assessed as parent compound remaining after 10 mins by LC-MS/MS analysis; assay type: ADME, microsome; conditions: read-out: Stability
# How it was run: (§1)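 Compound depletion measured by LC/MS/MS after 10 min at 37 °C in liver microsome preparations (CYP450 and other NADP-dependent enzymes). Values are % of compound remaining; duplicates in a single experiment.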
# [5] = Metabolic stability in mouse liver microsomes assessed as parent compound remaining after 10 mins by LC-MS/MS analysis; assay type: ADME, microsome; conditions: read-out: Stability; how it was run: as §1
# [6] = target: Cytochrome P450 3A4 (Homo sapiens, UniProt P08684); assay: Inhibition of human CYP3A4; assay type: ADME
# [7] = target: Voltage-gated inwardly rectifying potassium channel KCNH2 (Homo sapiens, UniProt Q12809); assay: Displacement of [3H]astemizole from human ERG expressed in HEK cell membranes
# How it was run: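 Binding assay measuring [3H]astemizole displacement in HEK membranes overexpressing hKv11.1.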
# [8] = target: T1, C-X-C chemokine receptor type 4; assay: Agonist activity at CXCR4 in human CCRF-CEM cells assessed as induction of calcium release incubated for 25 mins by calcium flux assay; assay type: functional, cell-based
# How it was run: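 CCRF-CEM T lymphoblasts (endogenous CXCR4) in HBSS/20 mM HEPES/0.1% fatty-acid-free BSA, 40,000 cells/well, dye-loaded 30 min at 37°C, then 15 min at room temperature. Compounds added at final 25,000–0.423 nM (0.5% DMSO) and calcium flux read by FDSS for 90 s.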
# [9] = target: Voltage-gated L-type calcium channel (Homo sapiens, UniProt Q13936+Q13698+Q01668+O60840); assay: Antagonist activity at L-type calcium channel (unknown origin); assay type: protein assay
# [10] = Permeability of compound at pH 5.5 by PAMPA; assay type: ADME; conditions: read-out: permeability
# How it was run: (§2)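 Compound from 10 mM DMSO stock diluted 1:100 to 100 µM (1% DMSO) in pH 7.4 or pH 5.5 donor buffer, then filtered. Lipid-coated filter membrane with pH 7.4 acceptor buffer; incubated 4 h at room temperature. UV plate reading gives Pc. Duplicates in two independent experiments unless noted.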
# [11] = Permeability of compound at pH 7.4 by PAMPA; assay type: ADME; conditions: read-out: permeability; how it was run: as §2
# [12] = species: Homo sapiens; assay: Selectivity index, ratio of IC50 for antagonist activity at mAChR in human CCRF-CEM cells to IC50 for antagonist activity at CXCR4 in human CCRF-CEM cells; assay type: cell-based
# Chain of Cytochrome P450 3A4 (P08684 whole entry): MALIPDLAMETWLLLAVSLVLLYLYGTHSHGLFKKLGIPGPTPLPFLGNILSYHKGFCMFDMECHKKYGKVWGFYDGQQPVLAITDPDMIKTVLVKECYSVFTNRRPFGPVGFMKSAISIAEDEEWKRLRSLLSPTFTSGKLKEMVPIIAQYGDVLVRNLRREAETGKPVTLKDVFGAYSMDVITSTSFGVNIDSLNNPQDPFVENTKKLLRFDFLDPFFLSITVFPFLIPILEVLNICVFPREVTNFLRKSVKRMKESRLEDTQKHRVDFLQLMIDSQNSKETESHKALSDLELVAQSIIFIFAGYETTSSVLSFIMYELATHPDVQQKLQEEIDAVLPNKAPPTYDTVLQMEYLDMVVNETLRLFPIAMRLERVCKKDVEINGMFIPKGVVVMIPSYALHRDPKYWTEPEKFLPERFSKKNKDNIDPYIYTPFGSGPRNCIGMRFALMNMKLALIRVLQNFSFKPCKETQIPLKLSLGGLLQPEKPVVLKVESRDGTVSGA
# Chain of Cytochrome P450 2D6 (P10635 whole entry): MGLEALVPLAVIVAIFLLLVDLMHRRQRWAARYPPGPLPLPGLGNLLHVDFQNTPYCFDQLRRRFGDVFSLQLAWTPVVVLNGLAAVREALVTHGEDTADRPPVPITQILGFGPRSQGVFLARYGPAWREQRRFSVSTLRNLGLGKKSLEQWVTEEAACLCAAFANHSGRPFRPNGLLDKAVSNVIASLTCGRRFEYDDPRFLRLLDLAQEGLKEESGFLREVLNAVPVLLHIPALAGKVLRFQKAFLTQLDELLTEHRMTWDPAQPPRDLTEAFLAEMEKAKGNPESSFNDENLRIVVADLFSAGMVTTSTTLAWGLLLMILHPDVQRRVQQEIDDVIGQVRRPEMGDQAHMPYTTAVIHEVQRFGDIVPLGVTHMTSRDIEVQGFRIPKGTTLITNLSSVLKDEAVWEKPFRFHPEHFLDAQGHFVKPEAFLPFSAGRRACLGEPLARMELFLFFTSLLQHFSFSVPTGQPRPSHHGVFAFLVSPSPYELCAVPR
# T1 sequence (P61073 whole entry): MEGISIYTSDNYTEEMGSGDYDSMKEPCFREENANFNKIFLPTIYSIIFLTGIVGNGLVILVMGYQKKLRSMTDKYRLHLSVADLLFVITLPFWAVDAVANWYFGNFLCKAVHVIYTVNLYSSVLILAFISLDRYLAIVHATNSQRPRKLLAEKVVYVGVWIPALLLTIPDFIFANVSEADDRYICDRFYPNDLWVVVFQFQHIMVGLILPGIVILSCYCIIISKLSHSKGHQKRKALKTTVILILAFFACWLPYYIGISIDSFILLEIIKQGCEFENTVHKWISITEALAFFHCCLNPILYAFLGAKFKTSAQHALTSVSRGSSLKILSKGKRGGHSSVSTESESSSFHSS
# Chain of Voltage-gated inwardly rectifying potassium channel KCNH2 (Q12809 whole entry): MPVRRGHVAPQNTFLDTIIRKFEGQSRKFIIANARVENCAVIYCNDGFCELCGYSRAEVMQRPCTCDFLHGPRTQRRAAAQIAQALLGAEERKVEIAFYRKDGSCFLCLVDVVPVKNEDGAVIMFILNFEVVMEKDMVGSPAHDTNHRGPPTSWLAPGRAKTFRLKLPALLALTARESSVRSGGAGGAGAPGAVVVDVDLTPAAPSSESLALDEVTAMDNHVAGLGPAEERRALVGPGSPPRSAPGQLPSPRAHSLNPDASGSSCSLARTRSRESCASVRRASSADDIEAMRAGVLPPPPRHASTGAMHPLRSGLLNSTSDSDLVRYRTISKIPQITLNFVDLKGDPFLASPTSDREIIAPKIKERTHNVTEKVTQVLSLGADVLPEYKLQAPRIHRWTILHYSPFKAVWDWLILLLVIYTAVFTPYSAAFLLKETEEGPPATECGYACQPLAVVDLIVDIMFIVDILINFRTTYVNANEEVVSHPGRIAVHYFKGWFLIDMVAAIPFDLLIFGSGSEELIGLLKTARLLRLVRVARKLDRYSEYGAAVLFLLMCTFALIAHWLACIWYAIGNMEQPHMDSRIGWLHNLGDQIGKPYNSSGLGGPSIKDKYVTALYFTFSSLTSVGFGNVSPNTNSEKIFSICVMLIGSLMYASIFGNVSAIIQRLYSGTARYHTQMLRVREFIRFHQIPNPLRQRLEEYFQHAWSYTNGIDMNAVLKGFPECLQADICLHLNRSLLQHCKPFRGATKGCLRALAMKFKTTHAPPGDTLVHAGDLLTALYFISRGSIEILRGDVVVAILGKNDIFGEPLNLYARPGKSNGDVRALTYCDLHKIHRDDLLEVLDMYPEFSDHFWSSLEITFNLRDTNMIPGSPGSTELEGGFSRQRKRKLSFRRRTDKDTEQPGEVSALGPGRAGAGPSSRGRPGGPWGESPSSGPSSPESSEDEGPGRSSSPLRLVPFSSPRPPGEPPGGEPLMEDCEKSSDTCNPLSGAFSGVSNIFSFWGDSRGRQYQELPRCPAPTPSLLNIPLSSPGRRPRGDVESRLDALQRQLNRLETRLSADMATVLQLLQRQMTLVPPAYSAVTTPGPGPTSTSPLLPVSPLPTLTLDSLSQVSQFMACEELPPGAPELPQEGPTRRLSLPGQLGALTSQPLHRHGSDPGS
Structure (SMILES),IC50 [1] [µM],IC50 [2] [µM],IC50 [3] [µM],remaining at 10 min [4] [%],remaining at 10 min [5] [%],IC50 [6] [µM],IC50 [7] [µM],EC50 [8] [µM],IC50 [9] [µM],Papp [10] [×10⁻⁶ cm/s],Papp [11] [×10⁻⁶ cm/s],Ratio IC50 [12]
CN(C[C@H]1Cc2c(cccc2N2CCNCC2)CN1)[C@H]1CCCc2cccnc21,0.00608,7.18,> 20,99.7,19.9,> 20,20.3,> 30,> 80,,,
CN(C[C@H]1Cc2c(cccc2N2CCN(Cc3ccccn3)CC2)CN1)[C@H]1CCCc2cccnc21,0.00447,10.8,11,4.2,40.4,6.79,,> 30,,8.2,,
CN(C[C@H]1Cc2c(cccc2N2CCN3CCC[C@@H]3C2)CN1)[C@H]1CCCc2cccnc21,0.00359,26.1,> 20,52.2,36.7,> 20,,> 30,,,74,> 5000
